Test results taken from ChEMBL document CHEMBL1938298, “Synthesis and characterization of [¹²⁵I]2-iodo N-[(S)-{(S)-1-methylpiperidin-2-yl}(phenyl)methyl]3-trifluoromethyl-benzamide as novel imaging probe for glycine transporter 1” (Bioorg Med Chem, 2011).
Active and inactive are the calls of the source. The rule behind the calls is not given here.

Assays:
[1] = molecular target: T1, Sodium- and chloride-dependent glycine transporter 1 (Rattus norvegicus) (UniProt P28572); test: Binding affinity to GlyT1 in rat brain striatum at 0.03 to 0.04 nM preincubated for 20 mins in binding buffer before compound addition measured after 30 mins by autoradiography in presence of 0.01 mM NMDA receptor glycine site antagonist L-701,324 relative to control; assay type: tissue-based; conditions: tested as the 125I-labelled form
T1 sequence (whole entry): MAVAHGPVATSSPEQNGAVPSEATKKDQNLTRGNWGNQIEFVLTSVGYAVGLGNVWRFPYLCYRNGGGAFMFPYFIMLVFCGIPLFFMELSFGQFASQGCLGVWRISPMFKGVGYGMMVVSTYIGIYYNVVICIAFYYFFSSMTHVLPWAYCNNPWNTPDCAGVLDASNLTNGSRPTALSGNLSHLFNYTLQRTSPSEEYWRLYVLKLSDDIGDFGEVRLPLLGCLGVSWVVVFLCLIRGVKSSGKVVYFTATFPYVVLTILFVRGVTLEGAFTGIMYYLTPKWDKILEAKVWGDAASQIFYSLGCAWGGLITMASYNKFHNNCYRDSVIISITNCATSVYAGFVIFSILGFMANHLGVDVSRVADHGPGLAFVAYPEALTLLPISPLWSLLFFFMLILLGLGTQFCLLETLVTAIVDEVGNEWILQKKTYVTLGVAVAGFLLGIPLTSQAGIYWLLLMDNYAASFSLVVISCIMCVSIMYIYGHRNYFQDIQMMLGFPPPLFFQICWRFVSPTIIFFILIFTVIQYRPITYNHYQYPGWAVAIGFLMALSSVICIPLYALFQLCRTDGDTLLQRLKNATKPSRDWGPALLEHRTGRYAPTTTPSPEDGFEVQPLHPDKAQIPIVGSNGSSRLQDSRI

[2] = molecular target: T1, Sodium- and chloride-dependent glycine transporter 1 (Rattus norvegicus); test: Binding affinity to GlyT1 in rat brain thalamus at 0.03 to 0.04 nM preincubated for 20 mins in binding buffer before compound addition measured after 30 mins by autoradiography in presence of 0.01 mM GlyT1 inhibitor HPCP relative to control; assay type: tissue-based; conditions: tested as the 125I-labelled form
[3] = molecular target: T1, Sodium- and chloride-dependent glycine transporter 1 (Rattus norvegicus); test: Binding affinity to GlyT1 in rat brain thalamus at 0.03 to 0.04 nM preincubated for 20 mins in binding buffer before compound addition measured after 30 mins by autoradiography in presence of 0.01 mM GlyT1 inhibitor ALX5407 relative to control; assay type: tissue-based; conditions: tested as the 125I-labelled form
[4] = molecular target: T1, Sodium- and chloride-dependent glycine transporter 1 (Rattus norvegicus); test: Binding affinity to GlyT1 in rat brain thalamus at 0.03 to 0.04 nM preincubated for 20 mins in binding buffer before compound addition measured after 30 mins by autoradiography in presence of 1 mM GlyT1 substrate glycine relative to control; assay type: tissue-based; conditions: tested as the 125I-labelled form
Mus musculus = test: In vivo binding affinity to GlyT1 in ddY mouse brain medullary region at 33.3 kBq, iv after 30 mins in presence of SSR504734 2 mg/kg, iv administered 15 mins prior to compound administration relative to control; assay type: functional, organism-based; set-up: dose 2 mg/kg; conditions: Medulla of organ, tested as the 125I-labelled form
[5] = molecular target: T1, Sodium- and chloride-dependent glycine transporter 1 (Rattus norvegicus); test: Binding affinity to GlyT1 in rat brain medullary region at 0.03 to 0.04 nM preincubated for 20 mins in binding buffer before compound addition measured after 30 mins by autoradiography in presence of 0.01 mM GlyT2 inhibitor ORG25543 relative to control; assay type: tissue-based; conditions: tested as the 125I-labelled form
Outline: (§1)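 Rat brain sagittal sections (20 µm) preincubated 20 min at 25 °C in Tris-HCl buffer pH 7.5 (NaCl, KCl, MgCl2, CaCl2), then 30 min at 25 °C with [125I] tracer (100 kBq, 0.03–0.04 nM) plus competitor (10 µM; glycine 1 or 10 mM). Cold washes, imaging plate 3 days, ROI PSL minus background per mm². % control from ≥triplicate slices, three rats.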

[6] = molecular target: T1, Sodium- and chloride-dependent glycine transporter 1 (Rattus norvegicus); test: Binding affinity to GlyT1 in rat brain hippocampus at 0.03 to 0.04 nM preincubated for 20 mins in binding buffer before compound addition measured after 30 mins by autoradiography in presence of 0.01 mM GlyT1 inhibitor SSR504734 relative to control; assay type: tissue-based; conditions: tested as the 125I-labelled form; outline: as §1
[7] = molecular target: T1, Sodium- and chloride-dependent glycine transporter 1 (Rattus norvegicus); test: Binding affinity to GlyT1 in rat brain thalamus at 0.03 to 0.04 nM preincubated for 20 mins in binding buffer before compound addition measured after 30 mins by autoradiography relative to control; assay type: tissue-based; conditions: tested as the 125I-labelled form
[8] = molecular target: T1, Sodium- and chloride-dependent glycine transporter 1 (Rattus norvegicus); test: Binding affinity to GlyT1 in rat brain striatum at 0.03 to 0.04 nM preincubated for 20 mins in binding buffer before compound addition measured after 30 mins by autoradiography in presence of GlyT1 inhibitor N-Me-SSR504734 relative to control; assay type: tissue-based; conditions: tested as the 125I-labelled form
[9] = molecular target: T1, Sodium- and chloride-dependent glycine transporter 1 (Rattus norvegicus); test: Binding affinity to GlyT1 in rat brain midbrain at 0.03 to 0.04 nM preincubated for 20 mins in binding buffer before compound addition measured after 30 mins by autoradiography in presence of GlyT1 inhibitor N-Me-SSR504734 relative to control; assay type: tissue-based; conditions: tested as the 125I-labelled form
[10] = molecular target: T1, Sodium- and chloride-dependent glycine transporter 1 (Rattus norvegicus); test: Binding affinity to GlyT1 in rat brain midbrain at 0.03 to 0.04 nM preincubated for 20 mins in binding buffer before compound addition measured after 30 mins by autoradiography in presence of 0.01 mM GlyT1 inhibitor HPCP relative to control; assay type: tissue-based; conditions: tested as the 125I-labelled form; outline: as §1
[11] = molecular target: T1, Sodium- and chloride-dependent glycine transporter 1 (Rattus norvegicus); test: Binding affinity to GlyT1 in rat brain corpus callosum at 0.03 to 0.04 nM preincubated for 20 mins in binding buffer before compound addition measured after 30 mins by autoradiography in presence of 0.01 mM GlyT1 inhibitor SSR504734 relative to control; assay type: tissue-based; conditions: tested as the 125I-labelled form; outline: as §1
Blood = test: Drug uptake in ddY mouse blood at 11.1 kBq, iv after 15 min by gamma counting; assay type: ADME, organism-based; conditions: in vivo
Outline: (§2)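 Male ddY mice (6 weeks, 30–35 g) received about 11.1 kBq [125I]tracer in 0.1 mL i.v. via tail vein. Killed at set times, organs dissected and weighed, radioactivity gamma counted. Reported as % injected dose/g tissue, mean ± SD, n = 5–6.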

Kidney = test: Drug uptake in ddY mouse kidney at 11.1 kBq, iv after 5 min by gamma counting; assay type: ADME, organism-based; conditions: in vivo
Outline: (§3)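 Male ddY mice (6 weeks, 30–35 g) were given about 11.1 kBq of [125I]tracer in 0.1 mL i.v. via the tail vein. At each time point the animals were killed and organs dissected, weighed and gamma-counted. Uptake is expressed as % injected dose per gram of tissue, mean ± SD, n = 5–6.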

Spleen = test: Drug uptake in ddY mouse spleen at 11.1 kBq, iv after 180 min by gamma counting; assay type: ADME, organism-based; conditions: in vivo, 3 h; outline: as §3
Pancreas = test: Drug uptake in ddY mouse pancreas at 11.1 kBq, iv after 30 min by gamma counting; assay type: ADME, organism-based; conditions: in vivo, 0.5 h; outline: as §3
Brain = test: Drug uptake in ddY mouse brain at 11.1 kBq, iv after 30 min by gamma counting; assay type: ADME, organism-based; conditions: in vivo, 0.5 h; outline: as §2

| SMILES | Activity [1] | Activity [2] | Activity [3] | Activity [4] | Activity (Mus musculus) | Activity [5] | Activity [6] | Activity [7] | Activity [8] | Activity [9] | Activity [10] | Activity [11] | Drug uptake (Blood) | Drug uptake (Kidney) | Drug uptake (Spleen) | Drug uptake (Pancreas) | Drug uptake (Brain) |
| --- | --- | --- | --- | --- | --- | --- | --- | --- | --- | --- | --- | --- | --- | --- | --- | --- | --- |
| CN1CCCC[C@H]1[C@@H](NC(=O)c1cccc(C(F)(F)F)c1I)c1ccccc1 | 96.8% | 22.5% | 33.2% | 108% | inactive | 91.4% | 46.3% | Active | 32.2% | 25.3% | 19.7% | 21.8% | – | – | – | – | – |
| CN1CCCC[C@H]1[C@@H](NC(=O)c1cccc(C(F)(F)F)c1[125I])c1ccccc1 | – | – | – | – | – | – | – | – | – | – | – | – | 0.69 % ID/g | 10.71 % ID/g | 3.41 % ID/g | 12.02 % ID/g | 2.17 % ID/g |
